Drawing on ChEMBL document CHEMBL1126642, “N-(1-methyl-5-indolyl)-N'-(3-pyridyl)urea hydrochloride: the first selective 5-HT1C receptor antagonist” (J Med Chem, 1993), this text covers Selectivity and pK1 for 3 molecules.

Test [1] can be described thus: Selectivity ratio is Ki value of 5-HT2 receptor to that of 5-HT1c receptor. Put shortly: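 Ratio of Ki at 5-HT2 ([3H]ketanserin, rat frontal cortex) to Ki at 5-HT1C ([3H]mesulergine, rat clone in 293 cells). Each Ki is a mean of n = 3 determinations.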
Test [2] concerns the target T1, 5-hydroxytryptamine receptor 2C (Rattus norvegicus) (UniProt P08909).
T1 sequence (whole entry): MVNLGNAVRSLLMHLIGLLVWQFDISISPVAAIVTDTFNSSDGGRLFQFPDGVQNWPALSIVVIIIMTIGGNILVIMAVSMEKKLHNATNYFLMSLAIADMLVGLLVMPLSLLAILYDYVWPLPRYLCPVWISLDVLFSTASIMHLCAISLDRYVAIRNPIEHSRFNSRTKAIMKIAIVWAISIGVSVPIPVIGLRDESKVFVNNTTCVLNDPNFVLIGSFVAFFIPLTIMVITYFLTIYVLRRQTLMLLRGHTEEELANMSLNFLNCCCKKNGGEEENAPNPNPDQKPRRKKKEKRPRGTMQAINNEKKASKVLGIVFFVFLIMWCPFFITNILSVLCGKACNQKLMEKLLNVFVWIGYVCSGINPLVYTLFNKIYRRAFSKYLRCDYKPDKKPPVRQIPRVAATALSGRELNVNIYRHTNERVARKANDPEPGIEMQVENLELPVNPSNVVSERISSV
Nature of the test: Binding affinity towards rat 5-hydroxytryptamine 1C receptor using [3H]mesulergine as radioligand expressed in 293 cells. The format is cell-based. The note with it: HEK293. The method in brief: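 Cloned rat 5-HT1C receptor expressed in 293 cells, labelled with [3H]mesulergine. Values are means ± SEM of n = 3 determinations.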

Turning to `Cn1ccc2c(NC(=O)Nc3ccncc3)cccc21`, the Selectivity in test [1] is 45. In test [2], this molecule had a pK1 of 7.18.

On to `Cn1ccc2c(NC(=O)Nc3ccccn3)cccc21`, for which the Selectivity in test [1] is over 19. The molecule further gave a pK1 in test [2] of 6.49.

Turning to `Cn1ccc2cccc(NC(=O)Nc3ccccc3)c21`, the pK1 in test [2] was under 5.3.
